Columns and labels:
Plasma = test: Fraction unbound in human plasma at 5 uM incubated for 4 hrs at 37 degC by equilibrium dialysis based LC/MS/MS analysis; format: ADME, cell-free
Outline: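 Fraction unbound measured in rat and human plasma and in rat brain homogenate.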

[1] = biological target: Muscarinic acetylcholine receptor M3 (Homo sapiens, UniProt P20309); test: Activity at human muscarinic acetylcholine receptor subtype 3 expressed in CHO cells by calcium mobilization assay acetylcholine; format: functional, cell-based
Outline: (§1)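 Muscarinic subtype selectivity by fluorescence calcium mobilization in highly expressing CHO lines with similar receptor levels; Gi/o-coupled M2 and M4 cells co-transfected with chimeric Gqi5 to couple to Ca2+ mobilization. Read-outs are PAM EC50 and ACh max response. Mean ± SEM of at least three independent determinations.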

[2] = biological target: Sigma non-opioid intracellular receptor 1 (Homo sapiens) (UniProt Q99720); test: Displacement of radioligand from human sigma-1 receptor at 10 uM
Outline: (§2)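 Pan Labs lead profiling radioligand binding battery of 68 GPCRs, ion channels and transporters, with test compound present at 10 μM.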

[3] = biological target: T1, Muscarinic acetylcholine receptor M5 (Homo sapiens) (UniProt P08912); test: Positive allosteric modulator activity at human muscarinic acetylcholine receptor subtype 5 expressed in CHO cells by calcium mobilization assay relative to acetylcholine; format: functional, cell-based
T1 sequence (whole entry): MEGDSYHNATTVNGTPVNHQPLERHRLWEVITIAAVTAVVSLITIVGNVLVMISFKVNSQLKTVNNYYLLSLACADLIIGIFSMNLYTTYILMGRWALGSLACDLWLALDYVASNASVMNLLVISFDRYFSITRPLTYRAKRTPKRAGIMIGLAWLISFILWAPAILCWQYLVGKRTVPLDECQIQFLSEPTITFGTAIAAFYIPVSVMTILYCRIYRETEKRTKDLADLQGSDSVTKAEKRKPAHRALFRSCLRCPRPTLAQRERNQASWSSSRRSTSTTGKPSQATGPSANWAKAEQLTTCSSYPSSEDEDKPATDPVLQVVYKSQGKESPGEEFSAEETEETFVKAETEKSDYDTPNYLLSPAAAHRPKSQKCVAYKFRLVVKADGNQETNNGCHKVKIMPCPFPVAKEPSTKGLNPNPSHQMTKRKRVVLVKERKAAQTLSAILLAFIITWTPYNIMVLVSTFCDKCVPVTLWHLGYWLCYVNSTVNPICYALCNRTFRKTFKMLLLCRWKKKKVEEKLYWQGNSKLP

[4] = biological target: Cannabinoid receptor 1 (Homo sapiens) (UniProt P21554); test: Displacement of radioligand from human CB1 receptor at 10 uM; outline: as §2
[5] = biological target: T2, Muscarinic acetylcholine receptor M4 (Rattus norvegicus, UniProt P08485); test: Activity at rat muscarinic acetylcholine receptor subtype 4 expressed in CHO cells co-transfected with chimeric Gqi5 by calcium mobilization assay; format: functional, cell-based; outline: as §1
T2 sequence (P08485 whole entry): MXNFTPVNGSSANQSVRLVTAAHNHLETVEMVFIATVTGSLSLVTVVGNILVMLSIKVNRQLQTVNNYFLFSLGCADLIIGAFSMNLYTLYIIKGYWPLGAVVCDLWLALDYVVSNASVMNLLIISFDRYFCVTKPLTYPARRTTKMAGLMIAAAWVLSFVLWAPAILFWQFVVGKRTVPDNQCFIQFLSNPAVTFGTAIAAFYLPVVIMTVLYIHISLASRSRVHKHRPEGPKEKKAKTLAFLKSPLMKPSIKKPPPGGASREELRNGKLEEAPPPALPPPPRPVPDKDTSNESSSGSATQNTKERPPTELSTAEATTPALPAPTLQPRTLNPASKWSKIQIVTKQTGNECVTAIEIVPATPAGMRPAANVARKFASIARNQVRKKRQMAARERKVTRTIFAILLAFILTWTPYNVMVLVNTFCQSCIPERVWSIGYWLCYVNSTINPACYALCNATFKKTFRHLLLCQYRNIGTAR

[6] = Volume of distribution at steady state in Sprague-Dawley rat 1 mg/kg, iv administered as single dose by LC/MS/MS utilizing electrospray ionization method; format: ADME, organism-based; parameters: dose 1 mg/kg, route intravenous; conditions: in vivo, read-out: Vdss
[7] = biological target: T3, Muscarinic acetylcholine receptor M5 (Homo sapiens, UniProt P08912); test: Positive allosteric modulator activity at human muscarinic acetylcholine receptor subtype 5 expressed in CHO cells by calcium mobilization assay; format: functional, cell-based; conditions: read-out: EC50
T3 sequence (P08912 whole entry): T1 sequence (whole entry)

[8] = biological target: T4, Muscarinic acetylcholine receptor M2 (Homo sapiens, UniProt P08172); test: Activity at human muscarinic acetylcholine receptor subtype 2 expressed in CHO cells co-transfected with chimeric Gqi5 by calcium mobilization assay; format: functional, cell-based; outline: as §1
T4 sequence (P08172 whole entry): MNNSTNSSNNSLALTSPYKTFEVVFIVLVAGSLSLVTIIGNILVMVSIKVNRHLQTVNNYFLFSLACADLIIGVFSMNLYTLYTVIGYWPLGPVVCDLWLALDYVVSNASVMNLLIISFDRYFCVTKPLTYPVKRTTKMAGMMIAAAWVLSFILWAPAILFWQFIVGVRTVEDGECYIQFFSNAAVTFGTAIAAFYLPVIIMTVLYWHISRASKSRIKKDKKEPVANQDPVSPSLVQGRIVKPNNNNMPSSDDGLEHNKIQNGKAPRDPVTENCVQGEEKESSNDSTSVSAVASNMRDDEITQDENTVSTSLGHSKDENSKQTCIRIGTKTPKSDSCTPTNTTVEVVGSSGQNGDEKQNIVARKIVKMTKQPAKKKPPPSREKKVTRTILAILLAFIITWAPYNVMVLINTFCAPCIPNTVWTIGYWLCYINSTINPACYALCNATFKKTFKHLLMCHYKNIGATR

[9] = biological target: T5, Muscarinic acetylcholine receptor M1 (Homo sapiens) (UniProt P11229); test: Activity at human muscarinic acetylcholine receptor subtype 1 expressed in CHO cells by calcium mobilization assay relative to acetylcholine; format: functional, cell-based; outline: as §1
T5 sequence (whole entry): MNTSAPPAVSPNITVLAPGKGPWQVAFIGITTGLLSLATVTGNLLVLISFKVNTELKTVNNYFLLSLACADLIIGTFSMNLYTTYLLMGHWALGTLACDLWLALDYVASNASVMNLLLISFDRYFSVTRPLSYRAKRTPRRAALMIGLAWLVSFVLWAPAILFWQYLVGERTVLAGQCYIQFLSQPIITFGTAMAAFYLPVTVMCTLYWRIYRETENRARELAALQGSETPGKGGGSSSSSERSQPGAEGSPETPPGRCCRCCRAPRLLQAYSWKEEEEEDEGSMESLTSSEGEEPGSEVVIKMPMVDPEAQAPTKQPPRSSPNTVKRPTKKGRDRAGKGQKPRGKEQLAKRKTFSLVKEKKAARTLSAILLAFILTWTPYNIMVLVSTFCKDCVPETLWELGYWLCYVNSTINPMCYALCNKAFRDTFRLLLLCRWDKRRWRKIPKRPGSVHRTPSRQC

[10] = Plasma clearance in Sprague-Dawley rat 1 mg/kg, iv administered as single dose by LC/MS/MS utilizing electrospray ionization method; format: ADME, organism-based; parameters: dose 1 mg/kg, route intravenous
[11] = Elimination half life in Sprague-Dawley rat 1 mg/kg, iv administered as single dose by LC/MS/MS utilizing electrospray ionization method; format: ADME, organism-based; parameters: dose 1 mg/kg, route intravenous; conditions: in vivo, read-out: beta t1/2
[12] = biological target: T1, Muscarinic acetylcholine receptor M5 (Homo sapiens); test: Positive allosteric modulator activity at human muscarinic acetylcholine receptor subtype 5 expressed in CHO cell membranes assessed as fold shift in acetylcholine binding affinity by [3H]NMS binding based scintillation counting method

Sequence of Sigma non-opioid intracellular receptor 1 (Homo sapiens) (Q99720 whole entry): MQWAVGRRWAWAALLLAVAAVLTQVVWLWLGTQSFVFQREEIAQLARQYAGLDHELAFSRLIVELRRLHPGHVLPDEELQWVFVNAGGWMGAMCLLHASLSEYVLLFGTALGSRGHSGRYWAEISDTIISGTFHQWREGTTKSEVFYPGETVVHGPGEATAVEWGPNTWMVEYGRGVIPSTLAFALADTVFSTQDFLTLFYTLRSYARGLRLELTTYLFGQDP
Sequence of Muscarinic acetylcholine receptor M3 (P20309 whole entry, looked up): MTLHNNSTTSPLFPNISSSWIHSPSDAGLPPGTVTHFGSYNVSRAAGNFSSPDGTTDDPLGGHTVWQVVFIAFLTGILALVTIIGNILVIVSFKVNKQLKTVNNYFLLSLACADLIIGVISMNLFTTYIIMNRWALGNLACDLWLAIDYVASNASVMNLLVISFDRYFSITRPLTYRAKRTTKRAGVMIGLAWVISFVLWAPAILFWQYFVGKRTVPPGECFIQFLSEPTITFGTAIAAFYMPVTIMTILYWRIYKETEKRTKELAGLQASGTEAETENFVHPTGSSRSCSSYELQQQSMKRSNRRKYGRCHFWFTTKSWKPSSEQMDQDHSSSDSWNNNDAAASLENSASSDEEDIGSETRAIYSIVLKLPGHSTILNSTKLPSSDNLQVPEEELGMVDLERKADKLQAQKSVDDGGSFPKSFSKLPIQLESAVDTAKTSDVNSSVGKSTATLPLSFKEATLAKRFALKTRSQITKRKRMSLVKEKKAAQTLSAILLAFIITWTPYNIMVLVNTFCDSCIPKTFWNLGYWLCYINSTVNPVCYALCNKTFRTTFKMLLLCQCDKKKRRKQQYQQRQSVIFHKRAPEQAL
Sequence of Cannabinoid receptor 1 (Homo sapiens) (P21554 whole entry): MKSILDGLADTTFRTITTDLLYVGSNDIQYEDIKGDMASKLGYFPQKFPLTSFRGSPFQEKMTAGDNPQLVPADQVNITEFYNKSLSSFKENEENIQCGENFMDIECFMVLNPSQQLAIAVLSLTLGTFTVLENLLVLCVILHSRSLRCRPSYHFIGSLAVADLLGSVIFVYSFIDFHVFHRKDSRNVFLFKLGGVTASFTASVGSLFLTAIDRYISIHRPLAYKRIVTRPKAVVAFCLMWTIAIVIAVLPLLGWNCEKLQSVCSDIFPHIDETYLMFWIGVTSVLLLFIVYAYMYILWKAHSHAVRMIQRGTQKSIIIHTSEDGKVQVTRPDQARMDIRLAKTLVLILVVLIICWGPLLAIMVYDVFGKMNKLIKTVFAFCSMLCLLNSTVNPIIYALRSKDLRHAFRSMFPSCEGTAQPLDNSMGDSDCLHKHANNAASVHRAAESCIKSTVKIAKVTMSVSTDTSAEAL

Structure (SMILES): CCN(Cc1ccccc1C(F)(F)F)C(=O)C1CCN(S(=O)(=O)c2ccc3[nH]ncc3c2)CC1
- Fu (Plasma): 0.015
- %max [1]: 67%
- inhibition [2]: 53%
- %max [3]: 96%
- inhibition [4]: 50%
- EC50 [5]: > 30 µM
- Vd [6]: 1.6 L/kg
- EC50 [7]: 0.19 µM
- EC50 [8]: > 30 µM
- %max [9]: 52%
- clearance [10]: 66 mL/min/kg
- half-life [11]: 22 min
- fold change (FC) [12]: 15

From ChEMBL document CHEMBL3352313 (J Med Chem, 2014)
